According to ChEMBL document CHEMBL3784997 (J Med Chem, 2016):

How the values were obtained:
Adenosine receptor A2b [1] = target: T1, Adenosine receptor A2b (Homo sapiens, UniProt P29275); test: Displacement of [3H]OSIP339391 from human recombinant Adenosine A2B receptor expressed in HEK293 cells after 60 mins; type: cell-based
T1 sequence (P29275 whole entry): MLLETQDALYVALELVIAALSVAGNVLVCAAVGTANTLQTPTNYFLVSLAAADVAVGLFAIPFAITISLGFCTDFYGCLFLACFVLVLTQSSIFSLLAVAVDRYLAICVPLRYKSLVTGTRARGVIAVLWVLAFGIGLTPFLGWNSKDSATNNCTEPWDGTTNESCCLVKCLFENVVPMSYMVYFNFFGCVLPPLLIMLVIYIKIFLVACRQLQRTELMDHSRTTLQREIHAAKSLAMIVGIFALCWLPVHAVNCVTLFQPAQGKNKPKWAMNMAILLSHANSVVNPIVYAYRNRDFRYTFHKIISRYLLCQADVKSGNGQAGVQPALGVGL

[2] = target: T2, Adenosine receptor A1 (Homo sapiens) (UniProt P30542); test: Displacement of [3H]DPCPX from human Adenosine A1 receptor expressed in CHO cells at 1 uM after 60 mins; type: cell-based
T2 sequence (whole entry): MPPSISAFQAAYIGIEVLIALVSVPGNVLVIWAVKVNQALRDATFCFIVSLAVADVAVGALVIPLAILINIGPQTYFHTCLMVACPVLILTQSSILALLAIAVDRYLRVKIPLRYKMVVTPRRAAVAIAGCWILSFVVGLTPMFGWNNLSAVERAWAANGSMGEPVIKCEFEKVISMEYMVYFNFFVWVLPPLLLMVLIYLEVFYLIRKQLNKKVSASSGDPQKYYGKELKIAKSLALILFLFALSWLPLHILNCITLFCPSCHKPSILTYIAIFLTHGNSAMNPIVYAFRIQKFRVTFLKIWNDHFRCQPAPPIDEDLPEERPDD
Summary of the method: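 Competition binding on membranes from CHO cells expressing human A1, labelled with 2 nM [3H]DPCPX. Non-specific binding was defined with 10 µM R-PIA, and incubation was at 25 °C for 60 min. The value is percent inhibition of specific binding at 1 µM test compound (n = 2, average).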

[3] = target: Adenosine receptor A2a (Homo sapiens) (UniProt P29274); test: Displacement of [3H]ZM241385 from human Adenosine A2A receptor expressed in HeLa cells at 1 uM after 30 mins; type: cell-based
Sequence of Adenosine receptor A2a (Homo sapiens) (P29274 whole entry): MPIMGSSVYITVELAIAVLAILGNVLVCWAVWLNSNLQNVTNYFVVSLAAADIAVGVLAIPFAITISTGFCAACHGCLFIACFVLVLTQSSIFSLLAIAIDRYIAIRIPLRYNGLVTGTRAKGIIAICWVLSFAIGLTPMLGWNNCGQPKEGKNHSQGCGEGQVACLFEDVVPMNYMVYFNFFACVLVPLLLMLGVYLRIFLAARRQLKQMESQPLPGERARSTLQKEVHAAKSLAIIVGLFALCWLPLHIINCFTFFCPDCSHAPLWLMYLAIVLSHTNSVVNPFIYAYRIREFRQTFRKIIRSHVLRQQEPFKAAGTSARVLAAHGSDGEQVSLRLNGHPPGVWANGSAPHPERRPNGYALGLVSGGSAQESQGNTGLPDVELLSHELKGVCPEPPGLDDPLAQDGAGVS
Summary of the method: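 Membranes from HeLa cells expressing human A2A were labelled with 3 nM [3H]ZM241385, with non-specific binding defined by 50 µM NECA, and incubated at 25 °C for 30 min. The value is percent displacement of specific binding at 1 µM test compound (n = 2).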

[4] = target: T3, Adenosine receptor A2b (Homo sapiens) (UniProt P29275); test: Displacement of [3H]DPCPX from human Adenosine A2B receptor expressed in HEK293 cells at 1 uM after 30 mins; type: cell-based
T3 sequence (whole entry): T1 sequence (P29275 whole entry)
Summary of the method: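 Membranes from HEK-293 cells expressing human A2B were labelled with 35 nM [3H]DPCPX, with non-specific binding defined by 400 µM NECA, and incubated at 25 °C for 30 min.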

Adenosine receptor A3 = target: T4, Adenosine receptor A3 (Homo sapiens, UniProt P0DMS8); test: Displacement of [3H]NECA from human Adenosine A3 receptor expressed in HeLa cells after 180 mins
T4 sequence (P0DMS8 whole entry): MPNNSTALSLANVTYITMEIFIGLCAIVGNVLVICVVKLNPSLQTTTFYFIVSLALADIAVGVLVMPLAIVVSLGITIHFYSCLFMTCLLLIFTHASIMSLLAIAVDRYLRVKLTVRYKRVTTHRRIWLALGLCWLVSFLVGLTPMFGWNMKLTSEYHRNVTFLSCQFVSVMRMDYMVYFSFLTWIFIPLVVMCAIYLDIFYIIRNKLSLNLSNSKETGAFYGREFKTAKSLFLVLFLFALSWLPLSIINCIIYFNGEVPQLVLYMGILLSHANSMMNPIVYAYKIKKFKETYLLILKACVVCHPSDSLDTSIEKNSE

Adenosine receptor A2b [5] = target: T1, Adenosine receptor A2b; test: Displacement of [3H]DPCPX from human Adenosine A2B receptor expressed in HEK293 cells after 30 mins; type: cell-based
[6] = target: T3, Adenosine receptor A2b (Homo sapiens); test: Antagonist activity at human Adenosine A2B receptor expressed in HEK293 cells assessed as inhibition of NECA-induced cAMP production preincubated for 15 mins followed by NECA addition measured after 15 mins by enzyme immunoassay; type: functional, cell-based
Summary of the method: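 HEK293 cells seeded at 10000 cells/well and grown at 37 °C, 5% CO2 in EMEM F-12 with 10% FCS and 1% L-glutamine. After washing, cells were preincubated 15 min at 37 °C with compound and 30 µM rolipram in EMEM-F12/25 mM HEPES pH 7.4. NECA was then added for 15 min at 37 °C. cAMP was read by enzyme immunoassay after kit lysis; n = 3, each in duplicate.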

[7] = target: T5, Adenosine receptor A3 (Homo sapiens) (UniProt P0DMS8); test: Displacement of [3H]NECA from human Adenosine A3 receptor expressed in HeLa cells at 1 uM after 180 mins
T5 sequence (whole entry): T4 sequence (P0DMS8 whole entry)

Ki (Adenosine receptor A2b [1]) | Activity [2] | Activity [3] | Activity [4] | Ki (Adenosine receptor A3) | Ki (Adenosine receptor A2b [5]) | Kb [6] | Activity [7] | Compound
0.5 nM | – | – | – | – | – | – | – | CC(=O)NCCNc1nc(-c2ccccc2)nc2nc(C(=O)N3CCN(CCCc4ccccc4)CC3)[nH]c12
– | 2% | 2% | 8% | 4610 nM | – | – | – | CCOC(=O)C1=C(C)Nc2nccn2C1c1cccs1 (racemic)
– | 2% | 5% | – | – | 55.6 nM | 266 nM | 2% | CC1=C(C(=O)OC(C)C)C(c2ccco2)n2ncnc2N1 (racemic)
– | 20% | 25% | – | – | – | 27 nM | 2% | CC1=C(C(=O)OC(C)C)C(c2ccco2)n2c(nc3ccccc32)N1 (racemic)
